The results in this text go back to publication PMC6980694 (European journal of medicinal chemistry, 2019).

The test system of data set [1] is Zika virus (PRVABC59 strain). The data set is classed as cell-based. Conditions: for anti-Zika activity (in words): PRVABC59 strain, MOI 1, SNB-19 cells 24 h, titer in Vero cells 48 h. In short, it runs like this:
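SNB-19 cells, pretreated 1 h with graded compound concentrations (0.1% DMSO final), then infected with C6/36-derived ZIKV at MOI 1. Supernatants were harvested 24 h post-infection and focus-titered on confluent Vero cells: 2 h inoculation, methylcellulose overlay for 48 h, 4G2 antibody with HRP/DAB staining, foci counted.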

Data set [2] is described as follows: Cytotoxicity to Vero cells. The data set is classed as cell-based. Conditions: monkey, Vero kidney cells.

Regarding `C=C1CC[C@@H]2[C@](C)(CO)[C@H](O)CC[C@@]2(C)[C@@H]1C/C=C1/C(=O)OC[C@@H]1Oc1cccc2cccnc12` [Compound 3], the “safety/selectivity index (SI)” value in data set [1] (cell line not specified, CC50 in SNB-19 and Vero vs EC50) is greater than 16.

Take `C=C1CC[C@@H]2[C@](C)(CO)[C@H](O)CC[C@@]2(C)[C@@H]1C/C=C1/C(=O)OC[C@@H]1Oc1ccnc2ccccc12` [Compound 6]: the “anti-Zika activity (in words)” value in data set [1] was “inactive”.

As to `C=C1CC[C@@H]2[C@](C)(CO)[C@H](O)CC[C@@]2(C)[C@@H]1C/C=C1/C(=O)OC[C@H]1Oc1ccnc2ccccc12` [Compound 7], the CC50 at 48 h in data set [2] is 22.3 µM.

As for `C=C1CC[C@@H]2[C@]3(C)COC(C)(C)O[C@@H]3CC[C@@]2(C)[C@@H]1C/C=C1/C(=O)OC[C@@H]1Oc1c(Cl)cc(Cl)c2cccnc12` [Compound 15a, (14β)-(Quinolyl-5’,7’-dichloro-8’-oxy)-3,19-acetonylidene andrographolide], in data set [1], the “anti-Zika activity (in words)” value is “do not show anti-Zika activity”.

Take `C=C1CC[C@@H]2[C@]3(C)COC(C)(C)O[C@@H]3CC[C@@]2(C)[C@@H]1C/C=C1/C(=O)OC[C@H]1Oc1c(Cl)cc(Cl)c2cccnc12` [Compound 15b, (14α)-(Quinolyl-5’,7’-dichloro-8’-oxy)-3,19-acetonylidene andrographolide]: the “anti-Zika activity (in words)” value in data set [1] was “do not show anti-Zika activity”.

`C=C1CC[C@@H]2[C@](C)(CO)[C@H](O)CC[C@@]2(C)[C@@H]1C/C=C1/C(=O)OC[C@H]1Oc1c(Cl)cc(Cl)c2cccnc12` [Compound 16b, (14α)-(Quinolyl-5’,7’-dichloro-8’-oxy)andrographolide] registered a CC50 at 48 h in data set [2] of 58.6 µM.
